Results reported in PubChem BioAssay AID588627 (Johns Hopkins Ion Channel Center, 2011).
In all, about 310,000 compounds went through this assay and about 1,400 (0.45%) were called active.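 How the source made its calls: active means calcium response B-score plate-corrected fluorescence ratio at least 3 library SD, with starting fluorescence B-score inside 5 SD; inactive means the rest.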 The sample as a whole holds a higher share of actives than the screen did.

Target: Mas-related G-protein coupled receptor member X1 (Homo sapiens) (UniProt Q96LB2)
Sequence (Q96LB2 whole entry, looked up): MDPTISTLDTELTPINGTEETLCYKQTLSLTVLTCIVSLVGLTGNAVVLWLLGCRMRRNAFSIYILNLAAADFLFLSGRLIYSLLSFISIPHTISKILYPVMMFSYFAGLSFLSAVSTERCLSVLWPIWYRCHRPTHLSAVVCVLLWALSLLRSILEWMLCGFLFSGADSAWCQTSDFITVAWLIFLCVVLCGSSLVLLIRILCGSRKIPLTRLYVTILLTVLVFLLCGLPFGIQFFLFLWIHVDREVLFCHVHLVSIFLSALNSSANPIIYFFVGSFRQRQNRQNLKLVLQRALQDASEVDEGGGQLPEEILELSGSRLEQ
Assay: agonists of human MrgX1 receptor, primary screen, HEK293 cells, Fluo-4 calcium flux (AID 588627);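 on B-score: B-score of the peak-minus-trough calcium fluorescence change over baseline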
Conditions: Fluo-4 calcium fluorescence, agonist mode, at 10 µM; stronger effect = higher value
Outline: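 System – MrgX1-expressing HEK293 cells · Incubation – cells plated overnight, dye loaded 0.5 h 37 °C, 0.5 h room temperature · Technique – kinetic Fluo-4 NW fluorescence of intracellular calcium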

Compound	B-score
CC1=C(C(=O)Nc2ccccc2)S(=O)(=O)CCO1	inactive
Cc1ccc2c(c1)=C/C(=C\c1c(O)[nH]c(=O)[nH]c1=O)C(=O)N=2	inactive
CCCCC(=O)N/N=C/c1c(O)n(-c2ccccc2)c(=O)[nH]c1=O	inactive
CCCCC(=O)N/N=C/c1c(O)n(CCC2=CCCCC2)c(=O)[nH]c1=O	inactive
CCCCC(=O)N/N=C/c1c(O)n(CC)c(=S)n(CC)c1=O	66 (active)
Cc1cc(/C=C2/C(=O)NC(=O)N(Cc3ccco3)C2=O)c(C)n1-c1ccc(C(=O)O)cc1	inactive
O=C1NC(=O)N(Cc2ccco2)C(=O)/C1=C\c1cccn1CCOc1ccccc1	inactive
CCN(N=Nc1nonc1OC)c1nonc1OC	inactive
COc1ccc2c(c1)[C@]13CCCCC1C(C2)N(C)CC3 (stereo not given in full)	inactive
O=C1NC(=O)N(Cc2ccco2)C(=O)/C1=C\c1ccc(-c2ccc(F)cc2)o1	28.4 (active)
